The list is not random: actives were taken first. Their share in the collection is about 3%.
NPY Y2 blocker: NPY-Y2 receptor antagonists, primary screen, cell-based; Neuropeptide Y receptor type 2 (Homo sapiens), P49146; NPY-Y2 expressing cells, antagonist mode; inhibition, % at 2.7 µM; actives 0.99% (n = 140,000); AID 793, 2007; in the data active = inhibition above about 17%
NPY1 pot ag: NPY-Y1 receptor potentiators or agonists, primary screen, cell-based; Neuropeptide Y receptor type 1 (Homo sapiens), P25929; NPY-Y1 expressing cells, potentiator/agonist activation; activation, % at 3.6 µM; actives 0.37% (n = 220,000); in the data active = activation above about 33%, passing the limit was not always enough;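 also: cells stimulated with NPY at EC10 then isoproterenol at EC100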
Target sequence (P25929 whole entry, looked up): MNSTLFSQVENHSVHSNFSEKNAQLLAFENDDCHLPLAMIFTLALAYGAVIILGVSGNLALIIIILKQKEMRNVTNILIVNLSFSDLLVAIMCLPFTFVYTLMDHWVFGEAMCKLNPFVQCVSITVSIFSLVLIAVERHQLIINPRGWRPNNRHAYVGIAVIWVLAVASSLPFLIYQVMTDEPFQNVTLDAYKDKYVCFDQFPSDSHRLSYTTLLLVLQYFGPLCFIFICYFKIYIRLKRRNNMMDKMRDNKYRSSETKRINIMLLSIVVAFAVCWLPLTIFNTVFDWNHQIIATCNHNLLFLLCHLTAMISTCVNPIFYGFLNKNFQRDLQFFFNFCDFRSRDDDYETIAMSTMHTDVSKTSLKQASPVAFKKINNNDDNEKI
NPY-Y1 antag: NPY-Y1 receptor antagonists, primary screen, cell-based; Neuropeptide Y receptor type 1 (Homo sapiens), P25929; HEK293-CNG Y1 cells, membrane potential fluorescence; NPY at EC95, then isoproterenol; inhibition, % at 3.6 µM; actives 1% (n = 200,000);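 active = inhibition above the campaign mean inhibition of all tested compounds plus 3 SD, cut at about 20% in these data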
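Assay system: HEK293 cells with Y1 receptor plus CNG channel | Probe or stimulus: NPY (25 nM), isoproterenol (1 µM), Ro 20-1724 (25 µM) | Timing: Compound incubation 1 h at room temperature, readout 45 min post-stimulation | Measured by: Membrane-potential fluorescent dye readout | Benchmarks: High control isoproterenol alone, low control NPY with isoproterenol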
Hsp70 activator: Hsp70 transcriptional activators, primary screen, cell-based, HeLa, Hsp70 promoter luciferase, luminescence, 10 µM. HeLa Hsp70 promoter luciferase reporter; scaled: vehicle 0, proteasome-inhibitor control 100%. activation, % at 10 µM. actives 0.04% (n = 200,000). AID 1203, 2008;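 active = activation above the mean across all tested compounds plus 3 SD, cutoff set per campaign, cut at about 5.5% in these data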
Wee1 stabilizer: Wee1 degradation inhibitors, primary screen, cell-based, HeLa, Wee1K328M-luciferase, luminescence. Wee1-like protein kinase (Homo sapiens), P30291. HeLa Luc-Wee1K328M stability; 100% = proteasome inhibitor MG132 effect. reporter increase, % at 5 µM. actives 1.2% (n = 220,000);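 active = activation above the mean of all tested compounds plus 3 SD, set per screening run, cut at about 8.8% in these data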;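 also: cells exposed to compound for 20 h before luminescence read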
NPY-Y2 PAM-ag: NPY-Y2 potentiators or agonists, primary screen, cell-based; Neuropeptide Y receptor type 2 (Homo sapiens), P49146; cells expressing NPY-Y2, potentiator/agonist read-out; activation, % at 3.6 µM; actives 0.45% (n = 220,000); in the data active = activation above about 27%;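 also: cells stimulated with NPY near EC25 plus isoproterenol at EC100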
NPY-Y1 confirm: NPY-Y1 potentiators or agonists, confirmation, cell-based. shares compounds with NPY1 pot ag. cell-based NPY-Y1 potentiator/agonist assay. activation, % at 3.6 µM. actives 20% (n = 280); in the data active = activation above about 45%;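 also: cells challenged with NPY at its EC10 plus isoproterenol stimulus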
NPY-Y2 counter: NPY-Y2 potentiators or agonists, counter-screen for NPY-Y1 potentiator project, cell-based, fluorescence; shares compounds with NPY1 pot ag; HEK293-CNG cells, membrane-potential fluorescence (FLIPR), 1536-well; activation, % at 3.6 µM; actives 20% (n = 280); in the data active = activation above about 33%
NPY-Y1 agonist: NPY-Y1 direct agonists without NPY, confirmation, counter-screen for NPY-Y1 potentiator project, cell-based, fluorescence; AID 1697, 2009; actives 50% (n = 280); shares compounds with NPY1 pot ag; activation, % at 3.6 µM; HEK293 Y1-CNGC, membrane potential fluorescence, agonist mode;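 active = percent activation above the mean of DMSO-only control wells plus 3 SD of those wells, cut at about 18% in these data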;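 also: cells challenged with isoproterenol plus Ro 20-1724 with no NPY in test wells; Y1 agonism lowers isoproterenol-driven cAMP and reduces probe fluorescence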
NPY-Y2 agonist: NPY-Y2 direct agonists without NPY, counter-screen for NPY-Y1 potentiator project, cell-based, fluorescence; shares compounds with NPY1 pot ag; HEK293 Y2-CNGC, membrane potential fluorescence, agonist mode; activation, % at 3.6 µM; actives 67% (n = 280); AID 1698, 2009;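 active = activation above the solvent-only control wells' mean plus 3 SD, cut at about 11% in these data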;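 also: agonism lowers cAMP so well fluorescence drops in active wells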
CNGC counter: CNGC cAMP sensor activity inhibitors, counter-screen for NPY-Y1 potentiator/agonist project, cell-based, HEK293-CNG parental, membrane potential fluorescence, Y1 set; shares compounds with NPY1 pot ag; isoproterenol cAMP; inhibition, % at 3.6 µM; actives 42% (n = 280); AID 1704, 2009;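 active = inhibition above the mean of stimulated solvent-only control wells plus 3 SD, cut at about 22% in these data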
A number is an active result; . = inactive; / = no result shown.

SMILES	NPY Y2 blocker	NPY1 pot ag	NPY-Y1 antag	Hsp70 activator	Wee1 stabilizer	NPY-Y2 PAM-ag	NPY-Y1 confirm	NPY-Y2 counter	NPY-Y1 agonist	NPY-Y2 agonist	CNGC counter
CCN(CC)c1ccc(/C=C(/C#N)c2nc3ccc(C)cc3[nH]2)c(OC(C)C)c1	.	44	.	.	.	.	52	38	28	45	30
COc1cccc(-n2cnc3sc(C)c(C)c3c2=O)c1	.	.	.	.	.	.	/	/	/	/	/
CCc1ccc(NC(=O)C(C)OC(=O)c2ccc(NS(=O)(=O)c3ccc(C)c([N+](=O)[O-])c3)cc2)cc1 (stereo not given)	.	42	.	.	.	.	.	.	.	12	23
CCOc1ccc(Nc2nc(Nc3ccc(O)cc3)nc(C)c2[N+](=O)[O-])cc1	/	40	.	.	.	.	.	.	.	16	.
CC1CC(C)CN(CCCNC(=O)c2cc3c(=O)[nH]c4ccccc4c3n2C)C1 (stereo not given)	/	41	.	.	.	.	.	.	26	19	.
O=C(NCc1cccnc1)C(=O)NCC1OCCCN1S(=O)(=O)c1ccc(Cl)cc1 (stereo not given)	/	.	.	.	.	.	/	/	/	/	/
C/C(=N\Nc1ccc(C(=O)c2c(C)cc3ccccn23)cc1[N+](=O)[O-])c1ccc(O)cc1	/	62	/	/	.	.	.	.	.	12	.
CCNS(=O)(=O)c1c(C)cc(C)c(N(C)S(=O)(=O)c2ccccc2)c1C	/	.	.	.	.	.	/	/	/	/	/
CCOC(=O)/C=C/C(=O)Nc1ccc(Oc2ccccc2)cc1	/	39	.	.	.	.	.	.	.	19	25
COC(=O)/C=C1/S/C(=N/N=C/c2ccc(N(C)C)cc2)NC1=O	.	.	.	.	.	.	/	/	/	/	/
Cc1nc2ccc(NC(=O)c3ccc4ccccc4n3)cc2s1	/	.	.	.	.	.	/	/	/	/	/
COc1ccc(S(=O)(=O)Nc2ccccc2C(=O)Nc2nc(-c3ccc(F)cc3)cs2)cc1OC	.	39	.	.	.	.	.	.	.	.	.
CCn1cc(C(=O)N2CCc3ccccc32)c(=O)c2cc(S(=O)(=O)N(C)C3CCCCC3)ccc21	.	51	.	.	.	.	.	.	.	.	.
O=C(O)CCC(=O)N1CCN(c2ccc(C(=O)c3ccc(F)cc3)cc2)CC1	.	.	.	.	.	.	/	/	/	/	/
CN(C)CCNC(=O)c1ccc(Sc2ccc(Br)cc2)c([N+](=O)[O-])c1	/	39	.	.	.	.	.	33	26	40	30
Cc1nc2ccccc2c(=O)n1N(c1ccccc1)c1ccccc1	/	.	.	.	.	.	/	/	/	/	/
O=C(NCc1ccc(Cl)cc1)c1ccc(Br)o1	.	.	.	.	.	.	/	/	/	/	/
O=C(/C=C/c1cccs1)N1CCc2ccccc21	.	.	.	.	.	.	/	/	/	/	/
CCN1C(=O)C(CC(=O)Nc2ccc(OC)cc2)N(CCc2ccccc2)C1=S (stereo not given)	/	.	.	.	.	.	/	/	/	/	/
OCCC1CN(CC#Cc2ccccc2)CCN1C1CCCC1 (stereo not given)	/	102	.	.	.	.	.	.	.	.	.
CN(C)S(=O)(=O)c1ccc(S(=O)(=O)N(Cc2ccco2)Cc2ccccc2Cl)cc1	.	38	.	.	.	.	.	.	.	.	.
Cc1cc(NC(=O)CCNS(=O)(=O)c2cc(Br)cnc2N)ccc1Br	.	.	.	.	.	.	/	/	/	/	/
O=C(CSc1ncccn1)NCc1ccc(Cl)cc1	/	.	.	.	.	.	/	/	/	/	/
COc1ccccc1Oc1ccc(-c2cnc3ccccc3n2)cc1[N+](=O)[O-]	/	47	.	.	.	.	.	.	38	21	.
COc1cc2c3c(c1)c(N=NC(N)=S)c(O)n3C(C)(C)C=C2C	/	55	/	/	.	.	74	61	47	60	54
SMILES	NPY Y2 blocker	NPY1 pot ag	NPY-Y1 antag	Hsp70 activator	Wee1 stabilizer	NPY-Y2 PAM-ag	NPY-Y1 confirm	NPY-Y2 counter	NPY-Y1 agonist	NPY-Y2 agonist	CNGC counter
Cc1ccc(NCc2n[nH]c(=S)n2Cc2ccccc2)cc1Cl	/	45	.	.	.	.	.	.	.	.	.
Cn1c(CSCc2ccc(Cl)cc2Cl)n[nH]c1=S	/	65	.	.	.	.	.	.	.	.	.
CC1CC(C)CN(C(=O)CSCC(=O)O)C1 (stereo not given)	/	.	/	/	.	.	/	/	/	/	/
COc1cc(C)c(NC(=S)NCCCN2CCOCC2)cc1OC	/	.	.	.	.	.	/	/	/	/	/
CC(OC(=O)c1ccc(NS(=O)(=O)c2ccc3[nH]c(=O)[nH]c3c2)cc1)C(=O)Nc1ccc(Cl)cc1 (stereo not given)	/	67	.	.	.	.	.	.	.	.	.
N#C/C(=C(/O)c1cc2ccccc2o1)c1nc2ccccc2s1	/	49	/	/	.	.	.	.	.	11	.
CC(C)Cn1c(N)c(C(=O)COC(=O)c2ccc(O)cc2)c(=O)n(C)c1=O	/	.	.	.	.	.	/	/	/	/	/
CCC(C)(C)NC(=O)C(c1cccn1C)N(C(=O)Cn1nnc2ccccc21)c1ccccc1OC (stereo not given)	.	.	.	.	.	.	/	/	/	/	/
CCCCNC(=O)Cn1cnc([N+](=O)[O-])n1	/	.	.	.	.	.	/	/	/	/	/
CCC(C)C1C(C#N)=C(N)Oc2n[nH]c(-c3ccccc3)c21 (stereo not given)	.	40	.	.	.	.	.	.	27	23	.

Compound activity (PubChem BioAssay)
